Data published in the EternaBench riboswitch data.

Tested on: MS2 coat protein
Assay: apparent Kd, MS2 coat protein; higher = weaker binding; RNA-MaP array; FMN 200 µM where present
In short: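 SNAP-549-labelled MS2 coat protein, doubled from 0.7 or 1.5 nM to 3 µM, was titrated over designs transcribed by stalled E. coli RNA polymerase on Illumina sequencing-chip clusters. Titrations were run without and then with constant ligand in 100 mM Tris-HCl pH 7.5, 80 mM KCl, 4 mM MgCl2, BSA, DTT, yeast tRNA and Tween-20. The apparent Kd is the median of filtered per-cluster fits to green signal normalised to red-channel RNA signal and control-cluster median Fmax.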

[1] = designed as: OFF switch for flavin mononucleotide, no ligand
[2] = ligand present: flavin mononucleotide, designed as: OFF switch for flavin mononucleotide
[3] = designed as: ON switch for flavin mononucleotide, no ligand
[4] = ligand present: flavin mononucleotide, designed as: ON switch for flavin mononucleotide

Row | Sequence | apparent Kd [1] | apparent Kd [2] | apparent Kd [3] | apparent Kd [4]
1 | UCGCGAUGAGGAUAUACAUAGAAAUAGAUUCAUGUAAAACUACAUGAGGAUCACCCAUGUAGAAGGCAUUGCGU | 23 nM | 128 nM |  | 
2 | CAUGUGUUAGGAUAUGCACCGAUCUCCGAAAGGAGAUCGGUGCAGAAGGAACAUGAGGAUCACCCAUGUUGAUG | 39.9 nM | 140 nM |  | 
3 | GUGCCUUGGGAGAAGGAUAAUAAUAAAUAAAUAAUAGGAUAUUCAUACCGGAAACGGACAUGAGGAUCACCCAUGUGGCACAAA |  |  | 413 nM | 125 nM
4 | CCGGCUUAGUAGGAUAUAGGAGUCGAUAGACACCUAGAAGGACUAACAUGAGGAUCACCCAUGUGUCCUACCGG | 14.3 nM | 29.3 nM |  | 
5 | ACUCAGUCAGGAUAUCGUUAAUUUAAUUGUUUGUAUUAGUUCGAGAAGGGACAUGAGGAUCACCCAUGUACUCA | 31.7 nM | 87.4 nM |  | 
6 | GCUAGUAUUGCAGGAUAUUGUAAUUUAUUAUUUCAAGAAGGGCAUUACAUGAGGAUCACCCAUGUCAUCCUAUGGUUUACUAGC | 9.2 nM | 19.9 nM |  | 
7 | UUUUCACAUGAGGAUCACCCAUGUGAGGAUAUGGAGCGCGACCGCGCGGUCGCGUACACCAGAAGGCGCAUGAU | 30.5 nM | 36.6 nM |  | 
8 | GGAUGCAAAGAGAAGGGCUACUGGUUGAAACCUGCGGCCUCUGGAACAUGAGGAUCACCCAUGUAGCAGGAUAUCUUUACGUCA | 173 nM | 39.4 nM |  | 
9 | AAUUGACCUGUCAGGAUAUAGAGGGAGACUUACAUCUAGAAGGGACAUGAGGAUCACCCAUGUCAGUUGAGACA | 19.8 nM | 22.6 nM |  | 
10 | GCAGGAUAAGUGAGGAUAUACCUCUGGAUACAGAGGUAGAAGGCACAUGAGGAUCACCCAUGUUACUCACCUGC | 11.9 nM | 33.8 nM |  | 
11 | CGAUAGGACAGAGGAUAUACACAUGAGGAUCACCCAUGUGAUUACAACGCGAAAGCGCCAAACAUGUAGAAGGCUGUCCUAUCG | 22.7 nM | 12 nM |  | 
12 | UAGAUACAUGAGGAUCACCCAUGUGAGGAUAUCGUUUGUACUAAUCUUUUAGUAUUUUCGAGAAGGCACAUAUA | 73.9 nM | 183 nM |  | 
13 | GAGUGACAUGAGGAUCACCCAUGUGAGGAUAUCGGACGGACCAAAUUAACAAUAUUUGCGAGAAGGCACAUCGG | 88.5 nM | 130 nM |  | 
14 | AUUAAUUAAUUAAUACAUGAGGAUCACCCAUGUAAUAAGAUCAAGGAUAUCAGCUCGUUUAGAGCUGAGAAGGUGAUCACAUGU |  |  | 617 nM | 214 nM
15 | CUUUUGUGAGGAUAUUAGUUGUAAAUAAAUAAAAUUACUACUGAGAAGGCACAUGAGGAUCACCCAUGUUCCUC | 33.3 nM | 161 nM |  | 
16 | GUCAGCUCGUGAGGAUAUACUUCACUGCUUCGGCAGUGUAUUAAGAUCACAUGAGGAUCACCCAUGUAGAAGGCACGAGCUGAU | 22.8 nM | 182 nM |  | 
17 | UUUUUGUGAGGAUAUCAGUAGUAGAACAAUAGUACUACUACUGAGAAGGUACAUGAGGAUCACCCAUGUUCCUC | 19.4 nM | 23.7 nM |  | 
18 | UCGAUGCUAGGAUAUACUAAUACAACUACUGAAGUGUCUUCACAUGAGGAUCACCCAUGUAGAAGGAGCAUAUA | 59.5 nM | 46.8 nM |  | 
19 | AAUGUGUGUCGAGGAUAUAUAACAUGACAACAAACACAUACAUGAGGAUCACCCAUGUCCCAUGUAUAGAAGGCGAUAUAUAUA |  |  | 310 nM | 1120 nM

Row | Sequence | apparent Kd [1] | apparent Kd [2] | apparent Kd [3] | apparent Kd [4]
20 | UCUGGUCGAGGAUAUACGUGACGUGCUUCGGCACGAGGUCUACAUGAGGAUCACCCAUGUAGAAGGCGACCAGA | 17.1 nM | 48 nM |  | 
21 | CACCCACAUGAGGAUCACCCAUGUGAGGAUAUGAUACUAUGUACUUCGGUACAUAGUAUCAGAAGGCACAGGUG | 32 nM | 106 nM |  | 
22 | GGAUAGGACAGAGGAUAUACGUGCUAGAGAUACUAGCAAAAUUUCCUCACAUGAGGAUCACCCAUGUAGAAGGCUGUGCUAUCG | 16.4 nM | 343 nM |  | 
23 | CUUAAACAUGAGGAUCACCCAUGUGAGGAUAUGAUGCGAAUAAAGAAAGAAGAAAGCAUCAGAAGGCACAUAUG | 86.9 nM | 236 nM |  | 
24 | CCACGACCGGAGAAGGCAGUUUGUGGGCCUGUUCCUGUCGGAUACAUGAGGAUCACCCAUGUACCUGAGGAUAUCUGGUCGCAG | 5.52 nM | 6.07 nM |  | 
25 | UUGGAGGUCGUAGGAUAUGUAGGAUAUUCCUACAUGAGGAUCACCCAUGUUGACAUGGAAGAAGGACAGAAGGACGAUGUCCAU |  |  | 367 nM | 6.26 nM
26 | ACAUGAGGAUCACCCAUGUUAUCCGGGACUUCAAUUGUUUCUAGAAGGCUGUUUACUUGUUAGUCAGAGGAUAUAGAAUCAAAU | 10.7 nM | 11.4 nM |  | 
27 | ACAUGACAAUCAGGAUAUCGACAUGAGGAUCACCCAUGUACGGGUGUCAAUCGAGAAGGGAUUGUAGCGCCAACUGAGACGUUU | 78 nM | 110 nM |  | 
28 | UUAUUAUGUGUAGGAUAUGCAUAUUAUUAUUAUGCAGAAGGACAUGAGGAUCACCCAUGUAUAUUAUUAUUAUAUAUUAUAUAU | 30.9 nM | 46.2 nM |  | 
29 | GGUACCUUCACAGGAUAUGCUAUGGUUUCCGUAGCAGAAGGGUGAUACAUGAGGAUCACCCAUGUGGUGCCAGGGCGUGAGCCC |  |  | 387 nM | 293 nM
30 | AAGAAGUGAGGAUAUACAUGAGGAUCACCCAUGUUAAGAAGAAUUUUAGAGAAAGAAGGUAGAAGGCACAAGAA | 49.5 nM | 47.1 nM |  | 
31 | UUUGCAUUCCGAGGAUAUUCAUAUAAUAAAUAAACAUGAGGAUCACCCAUGUGGCGAAAGCCUAGGGAGAAGGCGGUUUGCUUU |  |  | 139 nM | 25.7 nM
32 | AUCCGGAGUCAGGAUAUGUGGCUAAAGAUGCGCAUAGAAGGGAUUACAUGAGGAUCACCCAUGUGGCUUACAUG | 132 nM | 109 nM |  | 
33 | AAAUAAAGGACUGAGGAUAUACCACAUGAAACAUGAGGAUCACCCAUGUAAUAAUACAAAGGGUGGUAGAAGGUAGUCCACAAACA |  |  | 34.9 nM | 16.8 nM
34 | AGUUACAUACUCAACAUGAGGAUCACCCAUGUACUCUCUUGUAAGGAUAUACAUUCGUAUUGAUAGUAGAAGGUACUAAUUAUG |  |  | 50.9 nM | 51.5 nM
35 | AAUUACAUGUAGAAGGUACUUUCAUAAGUGUUGUAAGGAUAUACCAAUUUAUUAGUUUUAAAGAUACAUGAGGAUCACCCAUGU |  |  | 8.59 nM | 8.18 nM
36 | GCUAUAGCGGAGGAUAUCCCGAAAAGAAGUUUAGGAGAAGGCCGCACAUGAGGAUCACCCAUGUGAGUCCGCAA | 22.7 nM | 119 nM |  | 
37 | UGAGACCUCACAGGAUAUGCUGGACUUUGUCCAGCAGAAGGGUGAAAACAUGAGGAUCACCCAUGUAUGGUCUCCAAAUUUAAA |  |  | 187 nM | 13.6 nM
38 | UCCACUACUGAGAAGGGAUACAUAUGGUUCUAGUCAGGAUAUCGAUACAGUGCAGCAUGAGGACAUGAGGAUCACCCAUGUAUU |  |  | 54.6 nM | 36.2 nM

Row | Sequence | apparent Kd [1] | apparent Kd [2] | apparent Kd [3] | apparent Kd [4]
39 | GUCAGCUCGUGAGGAUAUACAACACUGCUUCGGCAGUGUAUUAACAUCACAUGAGGAUCACCCAUGUAGAAGGCACGAGCUGAU | 4.99 nM | 7.45 nM |  | 
40 | AUCAUGAGAGGAUAUACAUGAGGAUCACCCAUGUGGUCAUCUCCACGGGCUCAAUUACGUAGAAGGCUCAUUUG | 18 nM | 66.2 nM |  | 
41 | AUCGGGAUUACAUGAGGAUCACCCAUGUCAGAACGGGUAGUUAGAAGGUGCCAUUAGGGAGAGGGUAAGGAUAUAAUUUUUGGC |  |  | 14.6 nM | 12.8 nM
42 | ACAUGGUAUGUCAGGAUAUCUAACCGCAACGUUCUAGAGAAGGGACAUGAGGAUCACCCAUGUACGUUGUAAGA | 54.3 nM | 117 nM |  | 
43 | AGAAAUCAUGUAGGAUAUGCAUGGCGAAGCUACGCAGAAGGACAUGAGGAUCACCCAUGUUAUAGCGUCCGAGAAAGGAUGCAA | 27.9 nM | 187 nM |  | 
44 | GCUCUAUGCGAGAAGGCGUGAAACAUGAGGAUCACCCAUGUCAGAGAUAUGAGGAUAUUGCAUAGAGCAAAAGACGGAAACGUC |  |  | 12.2 nM | 5.02 nM
45 | AAUAACAGAGGAUAUACUGUUUUAUGUGUUUAUUAUUUUGAACAUGAGGAUCACCCAUGUAGAAGGCUGAAUGA | 32.7 nM | 31.5 nM |  | 
46 | UGUCCAUAGCAGAAGGACAUGUAUAAUCAUGAAAACAUGAGGAUCACCCAUGUAGGAUAUGCUAUGGACUAAGAGCGAAAGCUC | 19.9 nM | 297 nM |  | 
47 | CUAAAUCAUGUAGGAUAUGCGUGGCGAAGCUAUGCAGAAGGACAUGAGGAUCACCCAUGUUUUUCCGUCUGCGUACAGACGGAA | 259 nM | 260 nM |  | 
48 | AUAACGUCAGGAUAUUUCCAGAGGGUCAUAGGACCCAUUGGAAAGAAGGGACAUGAGGAUCACCCAUGUCGGUG | 136 nM | 391 nM |  | 
49 | ACAUGAGGAUCACCCAUGUCACUUUUACAUGGGUAUAUAAGCGAGGAUAUGCAUAUACCCUGGGUGCAGAAGGCGCUUUUUUAA | 74.5 nM | 105 nM |  | 
50 | GCUUGUGAAGGAUAUACUGGCGGCGUGCGCUCGGCGCGCGCACAUGAGGAUCACCCAUGUAGAAGGUCAGGCGU | 13.8 nM | 12.5 nM |  | 
51 | CUUCGUAUAGAGGAUAUAGGAUACGAAAGUGUCCUAGAAGGCUGUACAUGAGGAUCACCCAUGUACUUCAGAUC | 13.2 nM | 16.4 nM |  | 
52 | CGUUGGUUAGGAUAUAGCCUCCUGGUGGGAAGGCCGGGUGGCUAGAAGGAACAUGAGGAUCACCCAUGUAUGGA | 62.6 nM | 33.3 nM |  | 
53 | GGACGACCCAUUAACAUGAGGAUCACCCAUGUCAAAAGACAUGAGGAUAUGGUACCUAAUUGGUACCAGAAGGCAUGGUCGUCC |  |  | 1470 nM | 107 nM
54 | CGGGAAGUCGUAGGAUAUGGUGAUGUACAUGAGGAUCACCCAUGUCCGUCUUCUCUCACAAGAUGCCAGAAGGGCGACUCCCGG |  |  | 641 nM | 317 nM
55 | CCUAAGGAGGUAGGAUAUAGUGUGGUGGCCGGGCUCCCACGGCGAGCGGCACUAGAAGGAUCGCUACAUGAGGAUCACCCAUGU |  |  | 10.2 nM | 9.71 nM
56 | GCUAAGCGAAUUAAGAUGAAUAGAACAUGAGGAUCACCCAUGUAGGAUAUGCUACACAAAGUGUAGCAGAAGGACAAGCUUAGC | 20.2 nM | 25.4 nM |  | 
